This passage reports Ki and Activity results from ChEMBL document CHEMBL3407391, “Ether analogues of DPA-714 with subnanomolar affinity for the translocator protein (TSPO)” (Eur J Med Chem, 2015).

For assay [1], the target named is T1, Translocator protein (Rattus norvegicus, UniProt P16257). Description: Inhibition of rat TSPO.
The target in assay [2] is Translocator protein (Homo sapiens, UniProt P30536). Description: Inhibition of human TSPO.
Assay [3] deals with C6. As to the kind of experiment: Induction of pregnenolone production in rat C6 cells at 40 uM after 2 hrs by ELISA based steroidogenesis assay relative to control. It counts as functional. In outline: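 C6 glioma cells grown in DMEM with 10% FBS at 37 °C, 5% CO2, then seeded at 1×10^4 cells/well and washed three times with simple salts medium (HEPES/NaOH pH 7.4, 0.1% BSA). Cells were exposed to compound at 40 μM in salts medium with trilostane (25 μM) and SU 10603 (10 μM) for 2 h at 37 °C, DMSO ≤0.5%. Secreted pregnenolone was measured by ELISA; 6–9 replicates.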

Assay [4] concerns the target T1, Translocator protein. Set-up: species or system Wistar, Kidney.

T1 sequence (P16257 whole entry, looked up): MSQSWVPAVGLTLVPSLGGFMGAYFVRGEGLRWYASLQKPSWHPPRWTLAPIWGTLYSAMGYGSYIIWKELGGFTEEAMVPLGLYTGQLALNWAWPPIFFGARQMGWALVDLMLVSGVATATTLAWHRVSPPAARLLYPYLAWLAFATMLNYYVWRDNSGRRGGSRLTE
Translocator protein (Homo sapiens, UniProt P30536), sequence (P30536 whole entry): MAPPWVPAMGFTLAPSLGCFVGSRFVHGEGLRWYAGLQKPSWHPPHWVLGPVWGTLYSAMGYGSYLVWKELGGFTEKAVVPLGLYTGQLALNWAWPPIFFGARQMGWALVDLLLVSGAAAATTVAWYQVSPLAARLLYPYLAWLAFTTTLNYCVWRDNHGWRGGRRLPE

As usually defined, the Ki is the equilibrium dissociation constant of an inhibitor or competing ligand from its target. A higher Ki goes with a looser hold on the target. Regarding `COc1ccccc1CN(C(C)=O)c1cnccc1Oc1ccccc1`, the inhibition constant (Ki) in assay [1] turned out to be 0.7 nM; in assay [2] it was 2.5 nM.

As to `CCN(CC)C(=O)Cc1c(-c2ccc(OC(C)C)cc2)nn2c(C)cc(C)nc12`, the Activity in assay [3] came out at 165%.

In assay [3], `CCN(CC)C(=O)Cc1c(-c2ccc(OCC(C)C)cc2)nn2c(C)cc(C)nc12` registered an Activity of 206.5%.

The compound `CCN(CC)C(=O)Cc1c(-c2ccc(OC3CCC3)cc2)nn2c(C)cc(C)nc12` showed an inhibition constant Ki in assay [4] of 0.86 nM. For the same compound, in assay [3], the Activity is 184.3%.

As for `CCN(CC)C(=O)Cc1c(-c2ccc(OC3CCCC3)cc2)nn2c(C)cc(C)nc12`, the Ki in assay [4] was determined as 1.5 nM. The Activity in assay [3] worked out at 273.4%.

In assay [3], `CCN(CC)C(=O)Cc1c(-c2ccc(OCC3CC3)cc2)nn2c(C)cc(C)nc12` came in with an Activity of 226.3%.

As to `CCN(CC)C(=O)Cc1c(-c2ccc(OCC3CCC3)cc2)nn2c(C)cc(C)nc12`, in assay [3], the Activity is 298.4%.

For `CCN(CC)C(=O)Cc1c(-c2ccc(OCC3CCCC3)cc2)nn2c(C)cc(C)nc12`, in assay [3], the Activity is 173.9%.

Consider `CCN(CC)C(=O)Cc1c(-c2ccc(OCC3CCCCC3)cc2)nn2c(C)cc(C)nc12`, for which the Activity in assay [3] is 134.2%.

In the case of `CCN(CC)C(=O)Cc1c(-c2ccc(OCc3ccccc3)cc2)nn2c(C)cc(C)nc12`, the Activity in assay [3] is recorded as 262.4%.

Turning to `CCN(CC)C(=O)Cc1c(-c2ccc(OCc3ccccc3F)cc2)nn2c(C)cc(C)nc12`, in assay [3], the Activity is 161.5%.

Consider `CCN(CC)C(=O)Cc1c(-c2ccc(OCc3cccc(F)c3)cc2)nn2c(C)cc(C)nc12`, for which the affinity in assay [4] corresponds to a Ki of 0.47 nM. In addition, the Activity in assay [3] turned out to be 281.2%.

Regarding `CCN(CC)C(=O)Cc1c(-c2ccc(OCc3ccc(F)cc3)cc2)nn2c(C)cc(C)nc12`, the Activity in assay [3] worked out at 311.7%.

Regarding `CCN(CC)C(=O)Cc1c(-c2ccc(OCc3ccccc3C(F)(F)F)cc2)nn2c(C)cc(C)nc12`, in assay [4], the affinity, expressed as Ki, was 1.4 nM. The compound further displayed an Activity in assay [3] of 331.7%.

As to `CCN(CC)C(=O)Cc1c(-c2ccc(OCc3cccc(C(F)(F)F)c3)cc2)nn2c(C)cc(C)nc12`, the affinity in assay [4], expressed as Ki, was 0.67 nM. Moreover, the Activity in assay [3] came to 230%.

Consider `CCN(CC)C(=O)Cc1c(-c2ccc(OCc3ccc(C(F)(F)F)cc3)cc2)nn2c(C)cc(C)nc12`, for which the Ki in assay [4] was 1.6 nM. The same compound showed an Activity in assay [3] of 189.9%.

For `CCN(CC)C(=O)Cc1c(-c2ccc(OCCc3ccccc3)cc2)nn2c(C)cc(C)nc12`, in assay [3], the Activity worked out at 254%.

For `COc1ccc(OC)c(CN(C(C)=O)c2cc(F)ccc2Oc2ccccc2)c1`, in assay [2], the Ki came to 0.2 nM.

Turning to `CCC(C)N(C)C(=O)c1cc2ccccc2c(-c2ccccc2Cl)n1` (stereo unspecified) [PK-11195], the Activity in assay [3] was determined as 166.5%.
